What was measured:
[1] = target: T1, Receptor-type tyrosine-protein phosphatase beta (Homo sapiens, UniProt P23467); test: Inhibition of PTP-beta receptor using 3-O-Methylfluorescein phosphate as substrate incubated for 10 mins prior to substrate addition by fluorometry
Outline: (§1)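 OMFP phosphatase assay, 20 °C, in 100 mM Tris pH 7.4 with 2 mM DTT. OMFP is taken from a 20 mM DMSO stock and diluted in 1% DMSO. It is used near each enzyme's KM, which is determined beforehand. Enzyme and arylstibonate are preincubated 10 min at RT, then OMFP is added. OMF release is read by fluorescence (ex 485, em 525 nm). Dose-response curves give IC50.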

[2] = target: T1, Receptor-type tyrosine-protein phosphatase beta; test: Inhibition of PTP-beta receptor using […] as substrate by colorimetric analysis
[3] = target: T2, M-phase inducer phosphatase 1 (Homo sapiens, UniProt P30304); test: Inhibition of N-terminal His-tagged Cdc25a catalytic domain expressed in Escherichia coli BL21(DE3) using 3-O-Methylfluorescein phosphate as substrate by secondary plot analysis
T2 sequence (P30304 whole entry): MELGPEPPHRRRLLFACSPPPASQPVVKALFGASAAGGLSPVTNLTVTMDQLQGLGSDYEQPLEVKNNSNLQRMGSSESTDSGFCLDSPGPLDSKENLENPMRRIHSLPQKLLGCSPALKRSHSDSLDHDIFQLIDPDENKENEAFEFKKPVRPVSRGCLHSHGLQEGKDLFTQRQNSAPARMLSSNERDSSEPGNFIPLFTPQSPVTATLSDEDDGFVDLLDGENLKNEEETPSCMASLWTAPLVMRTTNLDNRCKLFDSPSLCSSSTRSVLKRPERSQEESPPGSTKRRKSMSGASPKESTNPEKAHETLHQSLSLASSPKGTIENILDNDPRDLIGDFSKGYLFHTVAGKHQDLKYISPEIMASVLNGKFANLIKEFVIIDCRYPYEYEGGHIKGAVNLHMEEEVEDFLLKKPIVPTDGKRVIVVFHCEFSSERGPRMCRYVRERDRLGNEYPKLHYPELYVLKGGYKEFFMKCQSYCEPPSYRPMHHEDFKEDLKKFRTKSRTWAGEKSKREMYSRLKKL
Outline: (§2)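 Steady-state kinetics of the Cdc25a and Cdc25b catalytic domains with varying OMFP and several arylstibonate concentrations. Run at 20 °C in 100 mM Tris pH 7.4 with 2 mM DTT, after a 10 min RT enzyme–inhibitor preincubation. Fluorescence read at ex 485/em 525 nm. Michaelis–Menten plots give apparent Km and Vmax; secondary plots give Ki.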

[4] = target: T3, M-phase inducer phosphatase 2 (Homo sapiens, UniProt P30305); test: Inhibition of N-terminal His-tagged Cdc25b catalytic domain expressed in Escherichia coli BL21(DE3) using 3-O-Methylfluorescein phosphate as substrate by secondary plot analysis; outline: as §2
T3 sequence (P30305 whole entry): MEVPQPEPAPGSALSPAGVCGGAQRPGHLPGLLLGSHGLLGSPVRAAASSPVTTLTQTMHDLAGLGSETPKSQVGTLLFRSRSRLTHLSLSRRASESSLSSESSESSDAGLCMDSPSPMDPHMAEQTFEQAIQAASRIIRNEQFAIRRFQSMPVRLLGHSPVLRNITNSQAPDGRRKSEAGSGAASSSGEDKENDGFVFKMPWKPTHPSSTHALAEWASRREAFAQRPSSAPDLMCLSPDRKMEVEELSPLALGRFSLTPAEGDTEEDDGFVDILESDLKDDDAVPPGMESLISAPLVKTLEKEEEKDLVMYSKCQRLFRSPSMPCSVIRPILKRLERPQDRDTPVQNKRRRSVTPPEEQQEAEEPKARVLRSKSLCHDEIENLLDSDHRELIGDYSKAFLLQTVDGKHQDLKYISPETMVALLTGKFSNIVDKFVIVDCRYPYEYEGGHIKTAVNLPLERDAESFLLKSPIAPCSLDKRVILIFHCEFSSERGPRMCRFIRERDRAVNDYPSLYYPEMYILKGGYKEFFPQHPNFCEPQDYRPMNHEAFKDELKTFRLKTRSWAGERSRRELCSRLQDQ

[5] = target: T2, M-phase inducer phosphatase 1; test: Inhibition of N-terminal His-tagged Cdc25a catalytic domain expressed in Escherichia coli BL21(DE3) using 3-O-Methylfluorescein phosphate as substrate incubated for 10 mins prior to substrate addition by fluorometry; outline: as §1
[6] = target: T4, Phosphatidylglycerophosphatase and protein-tyrosine phosphatase 1 (Homo sapiens, UniProt Q8WUK0); test: Inhibition of PTPMT1 using 3-O-Methylfluorescein phosphate as substrate incubated for 10 mins prior to substrate addition by fluorometry; outline: as §1
T4 sequence (Q8WUK0 whole entry): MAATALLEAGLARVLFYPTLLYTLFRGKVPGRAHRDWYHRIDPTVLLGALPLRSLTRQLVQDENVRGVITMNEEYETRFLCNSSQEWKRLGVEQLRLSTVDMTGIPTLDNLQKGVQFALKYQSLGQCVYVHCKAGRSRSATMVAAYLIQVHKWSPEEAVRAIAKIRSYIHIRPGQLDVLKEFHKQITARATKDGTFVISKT

[7] = target: T3, M-phase inducer phosphatase 2; test: Inhibition of N-terminal His-tagged Cdc25b catalytic domain expressed in Escherichia coli BL21(DE3) using 3-O-Methylfluorescein phosphate as substrate incubated for 10 mins prior to substrate addition by fluorometry; outline: as §1
[8] = target: T5, Dual specificity protein phosphatase 6 (Homo sapiens, UniProt Q16828); test: Inhibition of MKP3 using 3-O-Methylfluorescein phosphate as substrate incubated for 10 mins prior to substrate addition by fluorometry; outline: as §1
T5 sequence (Q16828 whole entry): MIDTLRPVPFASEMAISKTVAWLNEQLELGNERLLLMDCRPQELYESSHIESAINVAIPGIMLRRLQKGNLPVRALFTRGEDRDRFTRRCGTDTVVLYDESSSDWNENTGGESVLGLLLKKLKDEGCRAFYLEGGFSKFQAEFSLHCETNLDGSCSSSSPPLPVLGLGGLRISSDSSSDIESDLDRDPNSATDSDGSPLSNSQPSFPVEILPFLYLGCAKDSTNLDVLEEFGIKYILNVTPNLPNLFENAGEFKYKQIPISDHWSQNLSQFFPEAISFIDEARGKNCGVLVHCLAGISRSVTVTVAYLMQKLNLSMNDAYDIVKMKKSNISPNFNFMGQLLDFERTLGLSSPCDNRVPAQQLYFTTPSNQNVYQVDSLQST

[9] = target: Dual specificity protein phosphatase 3 (Homo sapiens, UniProt P51452); test: Inhibition of human recombinant His-tagged VHR using 3-O-Methylfluorescein phosphate as substrate incubated for 10 mins prior to substrate addition by fluorometry; outline: as §1
[10] = target: Phosphatidylinositol 3,4,5-trisphosphate 3-phosphatase and dual-specificity protein phosphatase PTEN (Homo sapiens, UniProt P60484); test: Inhibition of human PTEN using 3-O-Methylfluorescein phosphate as substrate incubated for 10 mins prior to substrate addition by fluorometry; outline: as §1
[11] = target: T6, M-phase inducer phosphatase 3 (Homo sapiens, UniProt P30307); test: Inhibition of N-terminal His-tagged Cdc25c catalytic domain expressed in Escherichia coli BL21(DE3) using 3-O-Methylfluorescein phosphate as substrate incubated for 10 mins prior to substrate addition by fluorometry; outline: as §1
T6 sequence (P30307 whole entry): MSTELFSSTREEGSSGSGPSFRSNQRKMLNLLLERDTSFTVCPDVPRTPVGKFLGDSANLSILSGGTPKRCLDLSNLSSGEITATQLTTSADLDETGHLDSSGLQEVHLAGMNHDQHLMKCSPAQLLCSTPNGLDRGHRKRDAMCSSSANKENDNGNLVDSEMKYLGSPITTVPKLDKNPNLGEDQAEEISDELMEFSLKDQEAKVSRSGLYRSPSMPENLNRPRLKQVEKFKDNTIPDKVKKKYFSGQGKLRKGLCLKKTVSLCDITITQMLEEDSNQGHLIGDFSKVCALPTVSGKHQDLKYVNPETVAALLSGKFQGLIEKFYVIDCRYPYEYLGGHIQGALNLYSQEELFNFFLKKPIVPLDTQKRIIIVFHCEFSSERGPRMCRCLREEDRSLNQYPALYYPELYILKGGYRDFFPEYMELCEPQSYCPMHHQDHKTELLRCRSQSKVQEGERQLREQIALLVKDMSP

[12] = target: T7, Tyrosine-protein phosphatase non-receptor type 1 (Homo sapiens, UniProt P18031); test: Inhibition of PTP1B using 3-O-Methylfluorescein phosphate as substrate incubated for 10 mins prior to substrate addition by fluorometry; outline: as §1
T7 sequence (P18031 whole entry): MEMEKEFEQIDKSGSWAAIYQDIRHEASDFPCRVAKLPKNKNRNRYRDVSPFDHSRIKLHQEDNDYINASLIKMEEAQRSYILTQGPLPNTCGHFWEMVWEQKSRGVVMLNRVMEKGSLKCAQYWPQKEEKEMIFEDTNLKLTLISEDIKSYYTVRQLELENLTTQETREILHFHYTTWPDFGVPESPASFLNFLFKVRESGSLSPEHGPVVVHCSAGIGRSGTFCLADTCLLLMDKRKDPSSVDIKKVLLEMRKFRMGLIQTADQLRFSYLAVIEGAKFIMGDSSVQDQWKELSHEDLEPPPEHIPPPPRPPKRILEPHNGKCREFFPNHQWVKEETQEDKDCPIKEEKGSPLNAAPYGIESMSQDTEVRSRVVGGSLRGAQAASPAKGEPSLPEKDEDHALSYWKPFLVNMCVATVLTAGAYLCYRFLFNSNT

T1 sequence (P23467 whole entry): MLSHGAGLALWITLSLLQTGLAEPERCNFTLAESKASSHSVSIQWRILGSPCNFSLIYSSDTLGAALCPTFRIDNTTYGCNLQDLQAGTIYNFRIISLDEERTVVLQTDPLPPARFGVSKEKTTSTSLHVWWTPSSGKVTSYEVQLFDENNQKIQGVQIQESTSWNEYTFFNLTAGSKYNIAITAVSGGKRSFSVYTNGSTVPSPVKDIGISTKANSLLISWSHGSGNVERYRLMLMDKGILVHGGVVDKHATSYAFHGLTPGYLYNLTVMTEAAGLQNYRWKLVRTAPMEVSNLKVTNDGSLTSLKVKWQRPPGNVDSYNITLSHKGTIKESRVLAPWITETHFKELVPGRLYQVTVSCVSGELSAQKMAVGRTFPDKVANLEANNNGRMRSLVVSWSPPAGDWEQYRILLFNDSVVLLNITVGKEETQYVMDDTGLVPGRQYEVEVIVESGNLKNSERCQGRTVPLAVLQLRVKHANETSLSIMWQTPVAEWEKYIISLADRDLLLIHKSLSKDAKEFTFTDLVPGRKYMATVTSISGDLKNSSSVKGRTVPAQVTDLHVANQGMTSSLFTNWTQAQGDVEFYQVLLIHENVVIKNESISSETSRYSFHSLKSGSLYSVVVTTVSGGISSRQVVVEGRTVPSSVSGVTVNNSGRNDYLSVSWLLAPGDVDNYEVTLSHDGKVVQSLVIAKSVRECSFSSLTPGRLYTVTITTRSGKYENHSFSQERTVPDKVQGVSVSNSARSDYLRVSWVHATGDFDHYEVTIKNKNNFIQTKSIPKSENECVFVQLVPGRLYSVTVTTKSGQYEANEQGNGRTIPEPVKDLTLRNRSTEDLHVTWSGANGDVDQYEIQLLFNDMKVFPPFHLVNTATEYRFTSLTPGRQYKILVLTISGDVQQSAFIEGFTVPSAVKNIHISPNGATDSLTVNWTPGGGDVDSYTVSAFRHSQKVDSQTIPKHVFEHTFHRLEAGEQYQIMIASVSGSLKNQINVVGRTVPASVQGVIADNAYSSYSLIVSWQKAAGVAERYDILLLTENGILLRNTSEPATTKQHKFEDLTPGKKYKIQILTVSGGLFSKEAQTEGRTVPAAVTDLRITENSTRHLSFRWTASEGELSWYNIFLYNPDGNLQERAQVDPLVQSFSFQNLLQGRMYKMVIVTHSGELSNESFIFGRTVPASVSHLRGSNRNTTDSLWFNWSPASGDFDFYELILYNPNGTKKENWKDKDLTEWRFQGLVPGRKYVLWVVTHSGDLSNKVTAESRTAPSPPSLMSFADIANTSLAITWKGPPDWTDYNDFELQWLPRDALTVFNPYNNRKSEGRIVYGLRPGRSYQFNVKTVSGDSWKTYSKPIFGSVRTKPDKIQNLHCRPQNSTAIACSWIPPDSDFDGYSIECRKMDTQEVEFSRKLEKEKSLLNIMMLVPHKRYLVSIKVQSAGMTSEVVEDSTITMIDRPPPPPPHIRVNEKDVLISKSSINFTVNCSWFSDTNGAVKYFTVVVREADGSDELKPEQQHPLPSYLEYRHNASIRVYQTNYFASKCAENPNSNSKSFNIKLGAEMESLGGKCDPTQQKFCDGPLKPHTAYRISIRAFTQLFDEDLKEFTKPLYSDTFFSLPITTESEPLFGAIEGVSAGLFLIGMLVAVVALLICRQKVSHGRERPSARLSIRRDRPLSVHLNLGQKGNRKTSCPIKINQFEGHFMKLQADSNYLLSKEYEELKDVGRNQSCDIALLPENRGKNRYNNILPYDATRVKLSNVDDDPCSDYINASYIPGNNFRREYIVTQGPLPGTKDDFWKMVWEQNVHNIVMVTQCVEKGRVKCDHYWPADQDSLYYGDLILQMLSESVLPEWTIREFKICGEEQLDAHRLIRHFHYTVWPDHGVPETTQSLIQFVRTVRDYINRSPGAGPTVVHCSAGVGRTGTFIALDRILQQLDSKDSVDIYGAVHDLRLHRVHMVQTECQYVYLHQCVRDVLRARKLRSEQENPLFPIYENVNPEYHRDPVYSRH
Dual specificity protein phosphatase 3, sequence (P51452 whole entry): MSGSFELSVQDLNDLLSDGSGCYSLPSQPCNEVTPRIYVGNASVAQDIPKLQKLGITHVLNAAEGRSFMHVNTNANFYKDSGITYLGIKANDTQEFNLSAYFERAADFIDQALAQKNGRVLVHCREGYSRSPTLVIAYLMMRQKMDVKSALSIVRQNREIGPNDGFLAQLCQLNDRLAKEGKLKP
Phosphatidylinositol 3,4,5-trisphosphate 3-phosphatase and dual-specificity protein phosphatase PTEN, sequence (P60484 whole entry, the tested form may be a part): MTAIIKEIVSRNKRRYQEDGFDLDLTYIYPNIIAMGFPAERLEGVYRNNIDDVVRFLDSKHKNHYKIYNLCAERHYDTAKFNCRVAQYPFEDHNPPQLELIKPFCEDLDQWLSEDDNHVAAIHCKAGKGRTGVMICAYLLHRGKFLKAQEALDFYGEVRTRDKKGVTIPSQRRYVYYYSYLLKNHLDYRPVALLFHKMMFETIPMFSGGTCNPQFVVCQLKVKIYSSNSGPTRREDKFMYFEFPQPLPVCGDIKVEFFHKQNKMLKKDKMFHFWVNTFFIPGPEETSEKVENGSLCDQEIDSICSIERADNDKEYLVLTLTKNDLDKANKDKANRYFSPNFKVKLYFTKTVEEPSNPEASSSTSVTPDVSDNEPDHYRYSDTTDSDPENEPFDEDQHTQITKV

Row | SMILES | IC50 [1] [µM] | IC50 [2] [µM] | Ki [3] [µM] | Ki [4] [µM] | IC50 [5] [µM] | IC50 [6] [µM] | IC50 [7] [µM] | IC50 [8] [µM] | IC50 [9] [µM] | IC50 [10] [µM] | IC50 [11] [µM] | IC50 [12] [µM]
1 | O=C(O)/C=C/c1ccc[c]([Sb](=[O])([OH])[OH])c1 [(2E)-3-{3-[dihydroxy(oxo)--stibanyl]phenyl}prop-2-enoic acid] | 0.77 | 0.1 | 0.072 | 0.369 | 0.11 | 1.62 | 0.6 | > 10 | > 10 | 10 | > 10 | 7.93
2 | O=C(O)CCc1ccc[c]([Sb](=[O])([OH])[OH])c1 | 1.62 | 0.1 | 1.7 | 4.7 | 3.15 | 13.4 | 5.67 | > 100 | > 100 | 8.87 | > 100 | > 100
